Results taken from ChEMBL document CHEMBL1125001, “Selective inhibition of urokinase by substituted phenylguanidines: quantitative structure-activity relationship analyses” (J Med Chem, 1990).

Experiments:
[1] = biological target: Plasma kallikrein (Homo sapiens) (UniProt P03952); test: Inhibition against human plasma Kallikrein at 2 mM; format: cell-free
Summary of the method: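 Human plasma kallikrein in 50 mM Tris/HCl, 100 mM NaCl, pH 8.44, with H-D-Pro-Phe-Arg-p-nitroanilide (S-2302) as chromogenic substrate. Percent inhibition was taken at 2.0 mM inhibitor against 0.1 mM S-2302 (Km = 0.604 mM).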

[2] = biological target: T1, Tissue-type plasminogen activator (Homo sapiens, UniProt P00750); test: Inhibition against Tissue plasminogen activator at 1 mM
Summary of the method: (§1)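 Tissue-type plasminogen activator assayed by chromogenic amidolysis of H-D-Ile-Pro-Arg-p-nitroanilide (S-2288) in 0.2 M Tris/AcOH, pH 8.00. Percent inhibition was measured at 1.0 mM inhibitor against 0.3 mM S-2288 (Km = 0.673 mM). Separate Ki work used 0.1–0.9 mM S-2288.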
Target sequence in this assay (P00750 36-562 limits assumed): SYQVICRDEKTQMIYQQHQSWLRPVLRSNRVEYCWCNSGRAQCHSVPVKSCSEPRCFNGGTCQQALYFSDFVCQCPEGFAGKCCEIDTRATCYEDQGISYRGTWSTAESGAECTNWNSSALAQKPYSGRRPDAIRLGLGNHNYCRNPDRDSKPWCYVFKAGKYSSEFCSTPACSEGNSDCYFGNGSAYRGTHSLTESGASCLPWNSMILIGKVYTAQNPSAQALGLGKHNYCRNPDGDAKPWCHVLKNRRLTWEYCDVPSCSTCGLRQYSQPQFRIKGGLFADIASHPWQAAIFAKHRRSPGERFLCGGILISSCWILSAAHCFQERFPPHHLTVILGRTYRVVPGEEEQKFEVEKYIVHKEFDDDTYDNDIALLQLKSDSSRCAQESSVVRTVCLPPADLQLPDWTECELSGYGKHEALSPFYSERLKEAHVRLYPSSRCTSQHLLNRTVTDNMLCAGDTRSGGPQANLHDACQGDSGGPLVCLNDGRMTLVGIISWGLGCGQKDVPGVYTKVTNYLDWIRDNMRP

[3] = biological target: T2, Urokinase-type plasminogen activator (Homo sapiens, UniProt P00749); test: log1/Ki value was calculated against Urokinase-type plasminogen activator; settings: read-out: Log 1/Ki (converted)
Serine protease 1 [4] = biological target: T3, Serine protease 1 (Bos taurus, UniProt P00760); test: Inhibition against Trypsin
T3 sequence (P00760 whole entry): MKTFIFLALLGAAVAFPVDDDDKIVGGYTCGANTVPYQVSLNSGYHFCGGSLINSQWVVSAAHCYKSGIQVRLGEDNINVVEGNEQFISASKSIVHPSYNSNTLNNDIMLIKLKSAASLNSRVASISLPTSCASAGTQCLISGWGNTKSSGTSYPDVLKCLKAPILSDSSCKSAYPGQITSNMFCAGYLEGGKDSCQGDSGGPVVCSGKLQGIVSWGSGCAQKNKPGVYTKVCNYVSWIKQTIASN

Serine protease 1 [5] = biological target: T3, Serine protease 1; test: log1/Ki value was calculated against Trypsin; settings: read-out: Log 1/Ki (converted)
[6] = biological target: Prothrombin (Homo sapiens) (UniProt P00734); test: Inhibition against human plasma thrombin at 1.0 mM; format: cell-free
Summary of the method: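 Highly purified human plasma thrombin in 0.2 M Tris/AcOH, pH 8.00, with H-D-Ile-Pro-Arg-p-nitroanilide (S-2288) as chromogenic substrate. Inhibition was measured at 1.0 mM inhibitor against 7.0 µM S-2288 (Km = 7.10 µM).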

[7] = biological target: T2, Urokinase-type plasminogen activator; test: Inhibition against Urokinase-type plasminogen activator
Plasminogen = Plasminogen (Homo sapiens, UniProt P00747); test: Inhibition against human plasmin was determined at 0.5 mM
Summary of the method: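 Human plasmin chromogenic amidolysis assay with substrate S-2251. Inhibition was measured at 0.5 mM inhibitor against 0.3 mM S-2251 (Km = 0.664 mM).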

[8] = biological target: T1, Tissue-type plasminogen activator; test: The compound was tested for its inhibition against Tissue plasminogen activator at 1 mM when assayed against 0.3 mM S-2288 (Km = 0.673 mM); summary of the method: as §1
Target sequence in this assay (P00750 whole entry): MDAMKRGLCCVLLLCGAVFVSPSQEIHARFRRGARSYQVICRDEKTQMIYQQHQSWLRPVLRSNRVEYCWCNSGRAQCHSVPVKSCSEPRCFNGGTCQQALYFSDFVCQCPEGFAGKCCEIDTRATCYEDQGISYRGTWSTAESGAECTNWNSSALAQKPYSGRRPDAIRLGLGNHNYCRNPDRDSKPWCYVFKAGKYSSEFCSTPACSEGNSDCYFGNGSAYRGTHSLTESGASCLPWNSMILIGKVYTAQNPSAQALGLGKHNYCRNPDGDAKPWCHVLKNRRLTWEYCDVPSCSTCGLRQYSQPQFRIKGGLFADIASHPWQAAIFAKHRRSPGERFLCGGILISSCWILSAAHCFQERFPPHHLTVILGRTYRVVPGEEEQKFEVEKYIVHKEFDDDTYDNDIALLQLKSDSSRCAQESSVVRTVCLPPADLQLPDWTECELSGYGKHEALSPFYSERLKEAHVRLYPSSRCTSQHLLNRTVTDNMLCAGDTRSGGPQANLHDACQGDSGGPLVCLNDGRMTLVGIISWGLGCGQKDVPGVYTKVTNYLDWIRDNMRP

Sequence of Plasma kallikrein (Homo sapiens) (P03952 20-390 limits assumed): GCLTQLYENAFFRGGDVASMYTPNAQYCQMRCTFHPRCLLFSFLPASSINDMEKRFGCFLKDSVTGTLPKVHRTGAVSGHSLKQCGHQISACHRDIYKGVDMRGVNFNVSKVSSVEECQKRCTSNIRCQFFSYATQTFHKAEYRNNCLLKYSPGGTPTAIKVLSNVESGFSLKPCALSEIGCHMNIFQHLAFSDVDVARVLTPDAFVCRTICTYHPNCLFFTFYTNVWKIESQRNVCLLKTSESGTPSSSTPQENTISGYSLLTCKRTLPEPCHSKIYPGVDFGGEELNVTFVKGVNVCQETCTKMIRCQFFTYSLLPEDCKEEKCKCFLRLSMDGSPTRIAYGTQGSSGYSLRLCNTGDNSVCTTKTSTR
Sequence of Plasma kallikrein (Homo sapiens) (P03952 391-638 limits assumed): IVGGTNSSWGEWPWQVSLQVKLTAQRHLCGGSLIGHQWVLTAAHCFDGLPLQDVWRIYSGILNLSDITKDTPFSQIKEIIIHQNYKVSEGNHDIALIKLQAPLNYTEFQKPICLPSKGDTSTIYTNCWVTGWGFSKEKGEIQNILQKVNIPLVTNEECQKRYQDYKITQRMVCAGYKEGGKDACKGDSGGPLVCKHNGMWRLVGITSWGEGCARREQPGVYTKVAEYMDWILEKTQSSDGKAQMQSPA
Sequence of Plasminogen (P00747 97-580 limits assumed): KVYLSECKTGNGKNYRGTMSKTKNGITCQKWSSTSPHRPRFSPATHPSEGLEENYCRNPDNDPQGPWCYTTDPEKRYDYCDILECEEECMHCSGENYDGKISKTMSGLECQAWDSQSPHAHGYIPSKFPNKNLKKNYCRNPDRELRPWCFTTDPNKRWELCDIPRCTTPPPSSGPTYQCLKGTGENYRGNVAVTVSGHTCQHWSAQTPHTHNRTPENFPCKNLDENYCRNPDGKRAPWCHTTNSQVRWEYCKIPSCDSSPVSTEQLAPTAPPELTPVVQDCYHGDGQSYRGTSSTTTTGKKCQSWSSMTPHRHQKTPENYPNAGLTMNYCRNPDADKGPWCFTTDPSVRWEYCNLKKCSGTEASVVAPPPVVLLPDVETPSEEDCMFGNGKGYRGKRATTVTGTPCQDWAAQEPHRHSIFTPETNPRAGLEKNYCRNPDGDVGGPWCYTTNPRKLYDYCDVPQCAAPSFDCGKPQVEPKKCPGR
Sequence of Plasminogen (P00747 581-810 limits assumed): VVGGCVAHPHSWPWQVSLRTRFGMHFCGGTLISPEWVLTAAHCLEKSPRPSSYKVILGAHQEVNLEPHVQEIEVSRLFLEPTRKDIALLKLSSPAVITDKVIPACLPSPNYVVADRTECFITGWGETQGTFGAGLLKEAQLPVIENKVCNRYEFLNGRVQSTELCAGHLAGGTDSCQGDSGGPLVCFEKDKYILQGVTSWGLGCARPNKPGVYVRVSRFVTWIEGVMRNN

Row | SMILES | inhibition [1] [%] | inhibition [2] [%] | Ki [3] [µM] | Ki (Serine protease 1 [4]) [µM] | Ki (Serine protease 1 [5]) [µM] | inhibition [6] [%] | Ki [7] [µM] | Ki (Plasminogen) [µM] | Ki [8] [µM]
1 | Cc1ccc(NC(=N)N)cc1 | < 30 | < 45 | 15.6 | 318 | 318 | < 10 | 15.6 | – | –
2 | N=C(N)Nc1ccc(Br)cc1 | < 30 | < 45 | 30.7 | 2780 | 2780 | < 10 | 30.7 | – | –
3 | N=C(N)Nc1cccc(C(F)(F)F)c1 | < 30 | < 45 | – | – | – | < 10 | – | – | –
4 | NC(N)=Nc1ccccc1[N+](=O)[O-] | – | – | 54.3 | 133 | 133 | – | 54.3 | – | –
5 | N=C(N)Nc1ccc(F)cc1 | < 30 | < 45 | 72.4 | 808 | 807 | < 10 | 72.4 | – | –
6 | Cc1ccccc1NC(=N)N | < 30 | < 45 | 259 | 3550 | 3550 | < 10 | 259 | – | –
7 | N=C(N)Nc1ccccc1Cl | < 30 | < 45 | – | – | – | < 10 | – | – | –
8 | NC(N)=Nc1ccccc1Cl | – | – | 103 | 898 | 897 | – | 103 | – | –
9 | N=C(N)Nc1ccccc1[N+](=O)[O-] | < 30 | < 45 | – | – | – | < 10 | – | – | –
10 | N=C(N)Nc1ccc(Cl)cc1 | < 30 | < 45 | 6.07 | 120 | 120 | < 10 | 6.07 | – | –
11 | N=C(N)Nc1ccc(C(=O)O)cc1 [4-GUANIDINO-BENZOIC ACID] | < 30 | < 45 | 745 | 10000 | 10000 | < 10 | 745 | – | –
12 | N=C(N)Nc1ccccc1 [PHENYLGUANIDINE] | < 30 | – | 20.6 | 163 | 163 | < 10 | 20.6 | 2610 | 733

The next lines start with the values.

Row | inhibition [1] [%] | inhibition [2] [%] | Ki [3] [µM] | Ki (Serine protease 1 [4]) [µM] | Ki (Serine protease 1 [5]) [µM] | inhibition [6] [%] | Ki [7] [µM] | Ki (Plasminogen) [µM] | Ki [8] [µM] | SMILES
13 | < 30 | < 45 | – | – | – | < 10 | – | – | – | N=C(N)Nc1cccc(Cl)c1
14 | < 30 | < 45 | 136 | 881 | 881 | < 10 | 136 | – | – | COc1ccccc1NC(=N)N
15 | < 30 | < 45 | 1450 | 652 | 652 | < 10 | 1450 | – | – | COC(=O)c1ccc(NC(=N)N)cc1
16 | – | < 45 | 1320 | 4920 | 4920 | – | 1330 | – | – | N=C(N)Nc1ccc(/C=C/C(=O)O)cc1
17 | < 30 | – | 20.6 | 352 | 352 | < 10 | 20.6 | – | – | N=C(N)Nc1ccc([N+](=O)[O-])cc1
18 | < 30 | < 45 | 90.8 | 5770 | 5770 | < 10 | 90.7 | – | – | CCc1ccc(NC(=N)N)cc1
19 | < 30 | < 45 | 676 | 5890 | 5890 | < 10 | 676 | – | – | COc1ccc(NC(=N)N)cc1
20 | – | – | 61.7 | 1100 | 1100 | – | 61.8 | – | – | NC(N)=Nc1cccc(Cl)c1
21 | < 30 | < 45 | 6.49 | 63.1 | 63.1 | < 10 | 6.49 | – | – | N=C(N)Nc1ccc(C(F)(F)F)cc1
22 | – | – | 419 | 10700 | 10700 | – | 419 | – | – | NC(N)=Nc1cccc(C(F)(F)F)c1
23 | < 30 | < 45 | 388 | 1180 | 1180 | < 10 | 388 | – | – | N=C(N)Nc1ccccc1N
